pEC50: −log10 of the molar value. Where two headings read alike, the source gives them in different places.
How the values were obtained:
[1] = Phase I safety and tolerability assessment; type: in vivo, human; conditions: for safety and tolerability: multiple administration, healthy adults
Procedure, shortened: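 Healthy Japanese men took 600 mg orally four times daily on day 1 and days 3–9. Monitoring throughout covered symptoms, physical examination, and supine blood pressure and pulse. It also covered temperature, oxygen saturation, weight, hematology, biochemistry, coagulation and spot urinalysis. ECGs were 12-lead plus monitor, and adverse events were recorded.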

[2] = Solubility / Biopharmaceutics Classification System class; type: physicochemical; conditions: inferred from solubility and structure-suggested poor permeability
[3] = in vivo
[4] = cited from earlier work
[5] = cited from earlier work; remark: listed apart in the source
TMPRSS2 = conditions: cited from earlier work
[6] = test system: SARS‐CoV‐2 infection of a cell line derived from human airway epithelial cells (Calu‐3); conditions: cited from earlier work
[7] = cited from earlier work; remark: listed apart in the source
[8] = type: in vivo, human; conditions: for AUC(0-t) / Tmax / half-life / Cmax: male, human, plasma, 600 mg; for AUC(0-t) / Tmax / half-life: oral; for AUC(0-t): AUC4h; for Cmax: po, 600 mg camostat mesylate oral
Procedure, shortened: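 Night doses were fasted. Cohort 1 took daytime doses after a meal, except a fasted day-1 morning dose. Cohort 2 dosed 30 min premeal on day 1, then 1 h premeal. Plasma GBPA was measured by LC-MS/MS and analysed noncompartmentally. Food ratios came from a mixed-effects model on ln Cmax and AUC24h.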

Population PK = assay: Population PK; set-up: species or system human; conditions: for Food effect against fasted on KA: covariate multiplier
Procedure, shortened: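 Plasma GBPA came from 14 multiple-dose subjects (372 points) and 10 earlier single-dose fasted subjects (47 points). Modelling used NONMEM with FOCE and interaction. Doses were converted to GBPA equivalents by molecular-weight ratio. One- and two-compartment models with first-order absorption and linear elimination were tested, with additive, proportional or combined residual error. Between-subject variability and interoccasion variability were log-normal, and food condition was tested as a covariate.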

SARS‐Cov‐2 infection = conditions: read-out: EC50 value of GBPA that inhibited SARS-CoV-2 infection; cited from earlier work
[9] = Cohort 2, Day 1, 30 min before a meal
[10] = Cohort 2, Day 3, 1 h before a meal
[11] = Cohort 2, Day 9, 1 h before a meal
[12] = Cohort 1, Day 1, Fasted, mean (SD)
[13] = Cohort 1, Day 3, Fed, mean (SD)
[14] = Cohort 1, Day 9, Fed, mean (SD)
[15] = Cohort 2, Day 1, 30 min before a meal, mean (SD)
[16] = Cohort 2, Day 3, 1 h before a meal, mean (SD)
[17] = Cohort 2, Day 9, 1 h before a meal, mean (SD)

SMILES: CN(C)C(=O)COC(=O)Cc1ccc(OC(=O)c2ccc(NC(=N)N)cc2)cc1.CS(=O)(=O)O [camostat mesylate, dimethylcarbamoylmethyl 4‐(4‐guanidinobenzoyloxy)phenylacetate monomethanesulfonate]
- findings in safety laboratory values, vital signs, or ECG parameters ([1]; 600 mg q.i.d.): no clinically significant findings
- serious adverse events or deaths ([1]; 600 mg q.i.d.): no serious adverse events or deaths
- safety and tolerability ([1]; 600 mg q.i.d.): no safety concerns were raised
- safety and tolerability ([1]; 600 mg q.i.d., listed as Camostat mesylate): safe and tolerated
- QTcF change from baseline ([1]; all subjects): ≤ 60 ms
- QTcF interval ([1]; any postbaseline visit, all subjects): ≤ 480 ms
- Biopharmaceutics Classification System class [2]: class 3
- human equivalent dose converted from the dog NOAEL [3]: 3333 mg
- presence in plasma after oral administration [4]: not detectable
- half-life in human plasma [5]: ≤ 1 min
- TMPRSS2 inhibition (TMPRSS2): inhibited
- SARS-CoV-2 infection of Calu-3 cells [6]: prevented
- solubility [7]: soluble

SMILES: N=C(N)Nc1ccc(C(=O)Oc2ccc(CC(=O)O)cc2)cc1 [GBPA, 4‐(4‐guanidinobenzoyloxy)phenylacetic acid]
- exposure of GBPA compared with the fasted state ([8]; 1 h before a meal): no significant difference
- AUC4h against fasted, geometric mean ratio (95% confidence interval) ([8]; Cohort 1, Day 3, Fed): 0.31 (0.23, 0.43)
- Cmax against fasted, geometric mean ratio (95% confidence interval) ([8]; Cohort 1, Day 3, Fed): 0.28 (0.18, 0.42)
- AUC4h against fasted, geometric mean ratio (95% confidence interval) ([8]; Cohort 1, Day 9, Fed): 0.30 (0.21, 0.43)
- Cmax against fasted, geometric mean ratio (95% confidence interval) ([8]; Cohort 1, Day 9, Fed): 0.27 (0.17, 0.42)
- AUC4h against fasted, geometric mean ratio (95% confidence interval) [8, 9]: 0.43 (0.29, 0.64)
- Cmax against fasted, geometric mean ratio (95% confidence interval) [8, 9]: 0.50 (0.31, 0.86)
- AUC4h against fasted, geometric mean ratio (95% confidence interval) [8, 10]: 0.53 (0.31, 0.91)
- Cmax against fasted, geometric mean ratio (95% confidence interval) [8, 10]: 0.57 (0.30, 1.08)
- AUC4h against fasted, geometric mean ratio (95% confidence interval) [8, 11]: 0.79 (0.46, 1.37)
- Cmax against fasted, geometric mean ratio (95% confidence interval) [8, 11]: 0.95 (0.51, 1.75)
- Cmax and AUC relative to values under fasted conditions ([8]; administered after a meal and at 30 min before a meal): not more than 50%
- exposure of GBPA compared with the fasted state ([8]; after a meal and 30 min before a meal): significantly lower
- AUC(0-t) [8, 12]: 683 ng·h/mL
- AUC(0-t) [8, 13]: 206 ng·h/mL
- AUC(0-t) [8, 14]: 194 ng·h/mL
- AUC(0-t) [8, 15]: 227 ng·h/mL
- AUC(0-t) [8, 16]: 366 ng·h/mL
- AUC(0-t) [8, 17]: 556 ng·h/mL
- Tmax ([8]; Tmax, Cohort 1, Day 1, Fasted, median (range)): 1 h
- Tmax ([8]; Tmax, Cohort 1, Day 3, Fed, median (range)): 2 h
- Tmax ([8]; Tmax, Cohort 1, Day 9, Fed, median (range)): 2 h
- Tmax ([8]; Tmax, Cohort 2, Day 1, 30 min before a meal, median (range)): 1 h
- Tmax ([8]; Tmax, Cohort 2, Day 3, 1 h before a meal, median (range)): 1 h
- Tmax ([8]; Tmax, Cohort 2, Day 9, 1 h before a meal, median (range)): 1 h
- half-life ([8]; half-life, plasma GBPA elimination): < 2 h
- Tmax ([8]; median Tmax, fasted conditions, 30 min before a meal, and 1 h before a meal): 1 h
- Tmax ([8]; median Tmax, fed conditions): 2 h
- half-life ([8]; t1/2, Cohort 1, Day 1, Fasted, mean (SD), n = 6): 1.58 h
- half-life ([8]; t1/2, Cohort 1, Day 3, Fed, mean, n = 2): 1.33 h
- half-life ([8]; t1/2, Cohort 1, Day 9, Fed, mean (SD), n = 3): 1.16 h
- half-life ([8]; t1/2, Cohort 2, Day 1, 30 min before a meal, mean (SD)): 1.35 h
- half-life ([8]; t1/2, Cohort 2, Day 3, 1 h before a meal, mean (SD), n = 6): 1.05 h
- half-life ([8]; t1/2, Cohort 2, Day 9, 1 h before a meal, mean (SD)): 0.962 h
- Cmax [8, 12]: 371 ng/mL
- Cmax [8, 13]: 95.8 ng/mL
- Cmax [8, 14]: 93.5 ng/mL
- Cmax [8, 15]: 177 ng/mL
- Cmax [8, 16]: 218 ng/mL
- Cmax [8, 17]: 367 ng/mL
- Food effect against fasted on KA (Population PK; 30 min before a meal, FIXED): 1.0 FIXED
- Food effect against fasted on KA (Population PK; 1 h before a meal, FIXED): 1.0 FIXED
- Food effect against fasted on KA (Population PK; Fed): 0.0807
- Absorption rate constant (KA) (Population PK; PopPK fixed effect estimate): 5.91 h⁻¹
- Lag time (Population PK; PopPK fixed effect estimate): 0.319 h
- IOV on FA (Population PK; interoccasion variability): 35.8 % CV
- IOV on KA (Population PK; interoccasion variability): 105 % CV
- Proportional residual error (Population PK; intra-subject variability): 0.39 % CV
- Vd/F (Population PK; male, human, plasma, oral): 904 L
- clearance (Population PK; male, human, plasma, oral): 11300 mL/min
- pEC50 (SARS‐Cov‐2 infection): 6.75
